The test system of one test is Escherichia coli. The experiment in a line: Inhibition of Escherichia coli D110 DNA gyrase after 30 mins by supercoiling assay.
Test [1] has as its system Staphylococcus aureus. The experiment in a line: Antibacterial activity against Staphylococcus aureus ATCC 25923 by twofold agar dilution method. The format is functional. Put shortly: (§1)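 MIC read as lowest inhibitory level in twofold serial dilutions in Müller–Hinton agar; each spot inoculated with 10^4 CFU.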
For orientation: In agar dilution, organisms are placed on agar that contains the substance at set levels.

Test [2] has as its system Staphylococcus aureus. Kind of test: Antibacterial activity against novobiocin R144I-resistant Staphylococcus aureus ATCC 25923 by agar dilution method. Format: functional. In outline: as §1
In test [3] the test system is Staphylococcus aureus. The experiment in a line: Antibacterial activity against Staphylococcus aureus Smith by twofold agar dilution method. The format is functional. In outline: as §1
The test system of test [4] is Staphylococcus aureus. Kind of test: Antibacterial activity against methicillin and quinolones-resistant Staphylococcus aureus Smith QR54 by twofold agar dilution method. The format is functional. Put shortly: as §1
The test system of test [5] is Staphylococcus aureus. Kind of test: Antibacterial activity against erythromycin, methicillin and trimethoprim-resistant Staphylococcus aureus Smith 744 by twofold agar dilution method. The format is functional. In outline:
as §1

For test [6], the system named is Staphylococcus epidermidis. The experiment in a line: Antibacterial activity against Staphylococcus epidermidis ATCC 14990 by twofold agar dilution method. Format: functional. In outline:
(§2)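 Twofold serial dilutions in Müller–Hinton agar with an inoculum of 10^4 CFU per spot. The read-out is the minimal inhibitory concentration (MIC).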

The next test concerns Streptococcus pyogenes. The experiment in a line: Antibacterial activity against Streptococcus pyogenes beta-15 by agar dilution method. Format: functional. In outline: as §2
A further test relates to Enterococcus faecium. Kind of test: Antibacterial activity against ampicillin, trimethoprim and vancomycin-resistant Enterococcus faecium vanA E23-8 by twofold agar dilution method. The format is functional. In outline: as §1

Converted amounts (≈) assume the structure as drawn. Bounds are passed on as bounds.

Among the data in ChEMBL document CHEMBL1139764, “Design, synthesis, and structure-activity relationship studies of new phenolic DNA gyrase inhibitors” (2007) are Activity and MIC values, retold here.

On to `Oc1ccc(Cl)cc1CNc1ccc(Cl)cc1`, for which the Activity in the test on Escherichia coli is 5 µg/mL. Also, the MIC (against Staphylococcus aureus [1]; with Staphylococcus aureus [2]; in the test on Staphylococcus aureus [3]; with Staphylococcus aureus [4]; with Staphylococcus aureus [5]; in test [6]) was 16 µg/mL (≈ 59.7 µM) throughout. Further, the MIC with Streptococcus pyogenes and against Enterococcus faecium was 16 µg/mL (≈ 59.7 µM) throughout.
`CCCCSC1c2c(O)cc(OC)c(C)c2C(=O)N1c1ccc(OC)cc1` (centres undefined) showed an Activity with Escherichia coli of 16 µg/mL.
`COc1cc(O)c2c(c1C)C(=O)N1c3cc4c(cc3C(=O)CC21)OCO4` (centres undefined) came in with an Activity with Escherichia coli of 1 µg/mL. Also, the MIC in the test with Staphylococcus aureus [1] was more than 32 µg/mL; against Staphylococcus aureus [3], more than 32 µg/mL; in test [6] it was 32 µg/mL (≈ 90.6 µM); in the test on Streptococcus pyogenes, more than 32 µg/mL; against Enterococcus faecium it was more than 32 µg/mL.
In the test with Escherichia coli, `COc1ccc2c(c1)CC[C@@H]1c3c(O)cc(OC)c(C)c3C(=O)N21` came in with an Activity of 0.5 µg/mL. Besides, the MIC was 32 µg/mL (≈ 98.4 µM) with Staphylococcus aureus [1]; 8 µg/mL (≈ 24.6 µM) against Staphylococcus aureus [2]; 16 µg/mL (≈ 49.2 µM) against Staphylococcus aureus [3]; 16 µg/mL (≈ 49.2 µM) against Staphylococcus aureus [4]; more than 32 µg/mL in the test on Staphylococcus aureus [5]; less than 2 µg/mL in [6]. Besides, the MIC in the test with Streptococcus pyogenes and against Enterococcus faecium was more than 32 µg/mL each time.
In turn, `COc1cc(O)c2c(c1C)C(=O)N1c3c(C)cccc3COC21` (centres undefined) yielded an Activity in the test with Escherichia coli of 0.5 µg/mL. Also, the MIC was 32 µg/mL (≈ 103 µM) against Staphylococcus aureus [1]; 16 µg/mL (≈ 51.4 µM) in the test with Staphylococcus aureus [2]; 32 µg/mL (≈ 103 µM) with Staphylococcus aureus [3]; 16 µg/mL (≈ 51.4 µM) against Staphylococcus aureus [4]; more than 32 µg/mL against Staphylococcus aureus [5]; 2 µg/mL (≈ 6.42 µM) in [6]. Moreover, the MIC against Streptococcus pyogenes and with Enterococcus faecium was more than 32 µg/mL throughout.
Consider `Oc1c(Cl)cc(Cl)cc1CNc1ccc(Cl)cc1`, for which, in the test with Escherichia coli, the Activity stood at 16 µg/mL.
Consider `COc1ccc2c(c1)[C@@H](O)C[C@@H]1c3c(O)cc(OC)c(C)c3C(=O)N21`, for which the Activity in the test with Escherichia coli worked out at 0.5 µg/mL. Also, the MIC with Staphylococcus aureus [1] was more than 32 µg/mL; against Staphylococcus aureus [2] it was 16 µg/mL (≈ 46.9 µM); in the test with Staphylococcus aureus [3] it was 32 µg/mL (≈ 93.7 µM); in the test with Staphylococcus aureus [4], 16 µg/mL (≈ 46.9 µM); in the test on Staphylococcus aureus [5], more than 32 µg/mL; in test [6], 32 µg/mL (≈ 93.7 µM). Further, the MIC against Streptococcus pyogenes and against Enterococcus faecium was more than 32 µg/mL in each case.
`Oc1ccc(Br)cc1CNc1ccc(Cl)cc1` showed an Activity in the test with Escherichia coli of 16 µg/mL.
The same measure, in the same setting: with `Oc1ccc(Cl)cc1CNc1cccc(Cl)c1` the figure was 8 µg/mL.
Still for that read-out and setting: under `COc1cc(O)c2c(c1C)C(=O)N(c1ccc(Cl)c(Cl)c1)C2` stands 4 µg/mL; under `NS(=O)(=O)c1ccc(NCc2cc(Cl)ccc2O)cc1`, 63 µg/mL.
On the same count and under the same terms, under `COc1ccc(N2C(=O)c3c(C)c(OC)cc(O)c3C2CCO)cc1` (centres undefined) stands 4 µg/mL.
In turn, `COc1cc(O)c2c(c1C)C(=O)N1c3ccc(Cl)cc3CC[C@H]21` returned an Activity in the test with Escherichia coli of 0.25 µg/mL. Further, the MIC against Staphylococcus aureus [1] is more than 32 µg/mL; in the test with Staphylococcus aureus [2], 16 µg/mL (≈ 48.5 µM); against Staphylococcus aureus [3], more than 32 µg/mL; with Staphylococcus aureus [4], 32 µg/mL (≈ 97 µM); in test [6], 32 µg/mL (≈ 97 µM); in the test on Streptococcus pyogenes, more than 32 µg/mL. Moreover, in the test with Enterococcus faecium, the MIC was more than 32 µg/mL.
`N#Cc1ccc(NCc2cc(Cl)ccc2O)cc1` displayed an Activity with Escherichia coli of 2 µg/mL.
In turn, `COc1cc(O)c2c(c1C)C(=O)N1c3ccc(Cl)cc3[C@@H](O)C[C@H]21` registered an Activity in the test on Escherichia coli of 1 µg/mL. Moreover, the MIC against Staphylococcus aureus [1] turned out to be 8 µg/mL (≈ 23.1 µM); with Staphylococcus aureus [2], 4 µg/mL (≈ 11.6 µM); against Staphylococcus aureus [3] it was 4 µg/mL (≈ 11.6 µM); against Staphylococcus aureus [4], 8 µg/mL (≈ 23.1 µM); with Staphylococcus aureus [5], 16 µg/mL (≈ 46.3 µM); in [6], 8 µg/mL (≈ 23.1 µM). Moreover, the figures for the MIC against Streptococcus pyogenes and against Enterococcus faecium were 32 µg/mL (≈ 92.5 µM) and more than 32 µg/mL, respectively.
Compound `COC(=O)c1c(C)c(OC)cc(O)c1CNc1ccc(Cl)cc1` gave an Activity with Escherichia coli of 16 µg/mL.
Same read-out and setting: under `COc1ccc(N2C(=O)c3c(C)c(OC)cc(O)c3C2OC)cc1` (centres undefined) stands 16 µg/mL; under `COc1cc(O)c2c(c1C)C(=O)N(c1cccc(CC(=O)O)c1)C2`, 2 µg/mL.
`COC(=O)c1c(C)c(OC)cc(O)c1CNc1cccc(Cl)c1` yielded an Activity in the test with Escherichia coli of 4 µg/mL.
Still for that read-out and setting: under `COc1ccc(N2C(=O)c3c(C)c(OC)cc(O)c3C2CC(C)=O)cc1` (centres undefined) stands more than 63 µg/mL.
As to `COc1cc(O)c2c(c1C)C(=O)N1c3ccc(C)cc3COC21` (centres undefined), in the test with Escherichia coli, the Activity is 0.25 µg/mL. In addition, the MIC in the test with Staphylococcus aureus [1] was found to be 32 µg/mL (≈ 103 µM); against Staphylococcus aureus [2], 16 µg/mL (≈ 51.4 µM); in the test with Staphylococcus aureus [3], 16 µg/mL (≈ 51.4 µM); with Staphylococcus aureus [4], 16 µg/mL (≈ 51.4 µM); with Staphylococcus aureus [5], 32 µg/mL (≈ 103 µM); in [6] it was 2 µg/mL (≈ 6.42 µM). The MIC in the test on Streptococcus pyogenes and with Enterococcus faecium was more than 32 µg/mL each time.
In the test on Escherichia coli, `COc1ccc(N2C(=O)c3c(C)c(OC)cc(O)c3C2c2ccc(CS)o2)cc1` (centres undefined) had an Activity of more than 63 µg/mL.
Same read-out and setting: under `COc1ccc(N2C(=O)c3c(C)c(OC)cc(O)c3C2c2ccc(C)o2)cc1` (centres undefined) stands more than 63 µg/mL.
With `COc1cc(O)c2c(c1C)C(=O)N(c1cccc(N)c1)C2`, the Activity with Escherichia coli is 2 µg/mL.
The same measure, in the same setting: with `C=CCC1c2c(O)cc(OC)c(C)c2C(=O)N1c1ccc(OC)cc1` (centres undefined) the figure was 2 µg/mL.
For `COc1cc(O)c2c(c1C)C(=O)N1c3cccnc3COC21` (centres undefined), the Activity with Escherichia coli came out at 0.13 µg/mL. Moreover, the MIC was 1 µg/mL (≈ 3.35 µM) against Staphylococcus aureus [1]; 0.5 µg/mL (≈ 1.68 µM) in the test with Staphylococcus aureus [2]; 1 µg/mL (≈ 3.35 µM) in the test on Staphylococcus aureus [3]; 1 µg/mL (≈ 3.35 µM) in the test on Staphylococcus aureus [4]; 2 µg/mL (≈ 6.7 µM) in the test on Staphylococcus aureus [5]; 0.5 µg/mL (≈ 1.68 µM) in test [6]. Moreover, the results for the MIC against Streptococcus pyogenes and against Enterococcus faecium were 32 µg/mL (≈ 107 µM) and more than 32 µg/mL, respectively.

The term MIC denotes the lowest concentration found to suppress growth. Read a low MIC as a more susceptible organism.
